Columns and labels:
[1] = Cmax in BALB/c mouse at 5 mg/kg, po after 24 hrs by LC/MS/MS method; type: ADME, organism-based; set-up: dose 5 mg/kg, route oral; details: in vivo
NCI-H1975 [2] = assay: cells; type: functional, cell-based; details: Homo sapiens, NCI-H1975, 48 h
Mus musculus [3] = assay: (§1) AUC (0 to infinity) in BALB/c mouse at 5 mg/kg, po after 24 hrs by LC/MS/MS method; type: ADME, organism-based, Plasma; set-up: time infinity, dose 5 mg/kg, route oral; details: in vivo, 24 h
Mus musculus [4] = assay: (§2) Apparent clearance in BALB/c mouse at 5 mg/kg, po after 24 hrs by LC/MS/MS method; type: ADME, organism-based; set-up: dose 5 mg/kg, route oral; details: in vivo, 24 h
[5] = Oral bioavailability in BALB/c mouse at 5 mg/kg after 24 hrs by LC/MS/MS method; type: ADME, organism-based; details: in vivo
Mus musculus [6] = assay: Apparent volume of distribution in BALB/c mouse at 5 mg/kg, po after 24 hrs by LC/MS/MS method; type: ADME, organism-based; set-up: dose 5 mg/kg, route oral; details: in vivo
Mus musculus [7] = assay: Apparent volume of distribution in BALB/c mouse at 10 mg/kg, po after 24 hrs by LC/MS/MS method; type: ADME, organism-based; set-up: dose 10 mg/kg, route oral; details: in vivo
[8] = Cmax in BALB/c mouse at 10 mg/kg, po after 24 hrs by LC/MS/MS method; type: ADME, organism-based; set-up: dose 10 mg/kg, route oral; details: in vivo
SW-620 = assay: Growth inhibition of human SW620 cells at 5 uM; type: functional; details: read-out: GI
NCI-H1975 [9] = assay: Antitumor activity against human NCI-H1975 cells xenografted in nude mouse assessed as reduction in tumor growth at 30 mg/kg/day, ig relative to untreated control; type: functional; details: route intragastric
[10] = Intrinsic clearance in dog liver microsomes assessed per mg protein at 1 uM in presence of NADPH after 0.5 to 30 mins by LC/MS/MS method; type: ADME, Canis lupus familiaris; details: read-out: CLH
[11] = Intrinsic clearance in monkey liver microsomes assessed per mg protein at 1 uM in presence of NADPH after 0.5 to 30 mins by LC/MS/MS method; type: ADME, Macaca mulatta; details: rhesus monkey, read-out: CLH
Mus musculus [12] = assay: (§3) AUC (0 to infinity) in BALB/c mouse at 10 mg/kg, po after 24 hrs by LC/MS/MS method; type: ADME, organism-based, Plasma; set-up: dose 10 mg/kg, route oral, time infinity; details: in vivo, 24 h
[13] = Intrinsic clearance in mouse liver microsomes assessed per mg protein at 1 uM in presence of NADPH after 0.5 to 30 mins by LC/MS/MS method; type: ADME; details: read-out: CLH
[14] = Oral bioavailability in BALB/c mouse at 10 mg/kg after 24 hrs by LC/MS/MS method; type: ADME, organism-based; details: in vivo
Mus musculus [15] = assay: (§4) Apparent clearance in BALB/c mouse at 10 mg/kg, po after 24 hrs by LC/MS/MS method; type: ADME, organism-based; set-up: dose 10 mg/kg, route oral; details: in vivo, 24 h
[16] = Intrinsic clearance in rat liver microsomes assessed per mg protein at 1 uM in presence of NADPH after 0.5 to 30 mins by LC/MS/MS method; type: ADME; details: read-out: CLH
[17] = Intrinsic clearance in human liver microsomes assessed per mg protein at 1 uM in presence of NADPH after 0.5 to 30 mins by LC/MS/MS method; type: ADME; details: read-out: CLH
[18] = target: Epidermal growth factor receptor (Homo sapiens, UniProt P00533, T790M); type: protein assay
Cytochrome P450 2D6 = Cytochrome P450 2D6 (Homo sapiens, UniProt P10635); assay: Inhibition of CYP2D6 in human hepatic microsomes after 20 mins by LC/MS/MS method; type: ADME, Liver
A-431 = assay: cells; type: functional, cell-based; details: Homo sapiens, A-431, 48 h
hERG (KCNH2) [19] = target: T1, hERG (KCNH2) (Homo sapiens, UniProt Q12809); assay: Inhibition of human ERG assessed as reduction in channel currents at 1 uM
NCI-H1975 [20] = assay: Antitumor activity against human NCI-H1975 cells xenografted in nude mouse assessed as reduction in tumor growth at 15 mg/kg/day, ig relative to untreated control; type: functional; details: route intragastric
[21] = Ratio of drug level in brain to plasma in BALB/c mouse at 30 mg/kg, po after 6 hrs by LC/MS/MS method; type: ADME, organism-based; set-up: dose 30 mg/kg, route oral; details: read-out: BPR
Outline: (§5)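 BALB/c mice received a single oral dose of 30 mg/kg. Drug concentrations in lung, brain and plasma were measured at multiple time points over 6 h. Mean tissue levels are expressed as a lung/plasma/brain ratio, with plasma set to 1.0.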

Cytochrome P450 1A2 = target: T2, Cytochrome P450 1A2 (Homo sapiens, UniProt P05177); assay: Inhibition of CYP1A2 in human hepatic microsomes after 20 mins by LC/MS/MS method; type: ADME, Liver
T2 sequence (P05177 whole entry): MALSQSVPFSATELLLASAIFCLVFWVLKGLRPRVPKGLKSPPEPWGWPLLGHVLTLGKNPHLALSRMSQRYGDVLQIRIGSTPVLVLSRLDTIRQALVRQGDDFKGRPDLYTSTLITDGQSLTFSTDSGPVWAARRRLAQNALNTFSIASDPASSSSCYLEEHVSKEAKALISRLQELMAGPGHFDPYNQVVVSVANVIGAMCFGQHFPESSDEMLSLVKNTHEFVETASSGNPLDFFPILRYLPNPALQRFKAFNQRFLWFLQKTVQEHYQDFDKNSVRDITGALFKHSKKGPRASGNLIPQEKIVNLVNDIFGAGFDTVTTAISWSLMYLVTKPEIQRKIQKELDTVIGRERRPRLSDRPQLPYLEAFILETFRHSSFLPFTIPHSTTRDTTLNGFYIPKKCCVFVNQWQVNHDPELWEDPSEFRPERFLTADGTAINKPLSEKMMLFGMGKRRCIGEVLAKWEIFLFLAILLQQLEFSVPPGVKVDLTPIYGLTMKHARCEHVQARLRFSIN

Cytochrome P450 2C9 = Cytochrome P450 2C9 (Homo sapiens, UniProt P11712); assay: Inhibition of CYP2C9 in human hepatic microsomes after 20 mins by LC/MS/MS method; type: ADME, Liver
Cytochrome P450 3A4 = Cytochrome P450 3A4 (Homo sapiens, UniProt P08684); assay: Inhibition of CYP3A4 in human hepatic microsomes after 20 mins by LC/MS/MS method; type: ADME, Liver
[22] = as §3; type: ADME, organism-based, Plasma; set-up: dose 10 mg/kg, route oral, time infinity; details: BALB/c, plasma
[23] = Ratio of drug level in lung to plasma in BALB/c mouse at 30 mg/kg, po after 6 hrs by LC/MS/MS method; type: ADME, organism-based; set-up: dose 30 mg/kg, route oral; outline: as §5
hERG (KCNH2) [24] = target: T1, hERG (KCNH2); assay: Inhibition of human ERG assessed as reduction in channel currents at 10 uM
[25] = as §4; type: ADME, organism-based; set-up: dose 10 mg/kg, route oral; details: BALB/c, in vivo, read-out: CL(app)
Cytochrome P450 2C19 = Cytochrome P450 2C19 (Homo sapiens, UniProt P33261); assay: Inhibition of CYP2C19 in human hepatic microsomes after 20 mins by LC/MS/MS method; type: ADME, Liver
NCI-H1975 [26] = assay: Antitumor activity against human NCI-H1975 cells xenografted in nude mouse assessed as reduction in tumor growth at 60 mg/kg/day, ig relative to untreated control; type: functional; details: route intragastric
[27] = target: Receptor tyrosine-protein kinase erbB-2 (Homo sapiens, UniProt P04626); assay: Inhibition of wild type HER2 (unknown origin) incubated for 5 mins by HTRF assay
NCI-H1975 [28] = assay: Toxicity in human NCI-H1975 cells xenografted nude mouse assessed as induction of mortality at 30 mg/kg/day, ig; type: organism-based; set-up: route intragastric; details: in vivo, po
Outline: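 H1975 NSCLC xenografts set up by subcutaneous inoculation of 3.0 × 10⁷ cells into nude mice. Dosing began at mean tumour size 50−150 mm³. Randomised mice received compound by ig gavage […] for 9 days. Vehicle control was 0.5% CMC-Na + 0.4% Tween80 at 10 mL/kg. Mortality and body weight were monitored during treatment.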

NCI-H1975 [29] = assay: Antitumor activity against human NCI-H1975 cells xenografted in nude mouse assessed as reduction in tumor growth at 15 to 60 mg/kg/day, ig relative to untreated control; type: functional, organism-based
hERG (KCNH2) [30] = target: T1, hERG (KCNH2); assay: Inhibition of human ERG assessed as reduction in channel currents at 0.1 uM
[31] = as §1; type: ADME, organism-based, Plasma; set-up: time infinity, dose 5 mg/kg, route oral; details: BALB/c, plasma
[32] = as §2; type: ADME, organism-based; set-up: dose 5 mg/kg, route oral; details: BALB/c, in vivo, read-out: CL(app)

T1 sequence (Q12809 whole entry): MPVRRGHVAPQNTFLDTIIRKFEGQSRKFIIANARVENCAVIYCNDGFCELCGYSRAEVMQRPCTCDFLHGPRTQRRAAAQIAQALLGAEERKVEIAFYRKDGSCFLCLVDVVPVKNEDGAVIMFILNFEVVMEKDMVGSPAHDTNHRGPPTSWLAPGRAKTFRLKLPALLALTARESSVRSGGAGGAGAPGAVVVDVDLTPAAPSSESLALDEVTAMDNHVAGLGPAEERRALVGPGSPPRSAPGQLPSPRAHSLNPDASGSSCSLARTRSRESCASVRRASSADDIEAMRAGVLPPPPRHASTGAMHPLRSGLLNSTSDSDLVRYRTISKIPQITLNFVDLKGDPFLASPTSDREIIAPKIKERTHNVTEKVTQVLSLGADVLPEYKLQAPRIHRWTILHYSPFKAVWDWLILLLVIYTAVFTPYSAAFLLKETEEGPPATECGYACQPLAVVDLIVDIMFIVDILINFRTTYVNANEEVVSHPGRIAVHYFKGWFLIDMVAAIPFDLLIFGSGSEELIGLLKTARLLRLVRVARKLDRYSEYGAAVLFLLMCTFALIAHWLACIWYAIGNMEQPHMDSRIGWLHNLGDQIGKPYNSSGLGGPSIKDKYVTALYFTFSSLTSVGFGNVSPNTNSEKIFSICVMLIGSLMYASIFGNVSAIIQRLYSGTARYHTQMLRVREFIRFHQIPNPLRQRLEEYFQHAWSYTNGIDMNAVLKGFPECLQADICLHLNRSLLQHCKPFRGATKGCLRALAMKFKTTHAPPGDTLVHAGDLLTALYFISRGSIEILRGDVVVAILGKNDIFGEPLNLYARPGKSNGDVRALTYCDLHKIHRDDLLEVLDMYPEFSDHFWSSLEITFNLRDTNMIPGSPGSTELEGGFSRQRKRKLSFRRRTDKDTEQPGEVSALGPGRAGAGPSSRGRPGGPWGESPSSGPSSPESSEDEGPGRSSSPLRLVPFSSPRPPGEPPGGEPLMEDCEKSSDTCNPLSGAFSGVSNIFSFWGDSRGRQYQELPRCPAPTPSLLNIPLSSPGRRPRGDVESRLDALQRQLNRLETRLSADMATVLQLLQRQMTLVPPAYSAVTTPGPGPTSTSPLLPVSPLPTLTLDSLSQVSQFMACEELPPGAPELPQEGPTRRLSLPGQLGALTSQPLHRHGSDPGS
Sequence of Cytochrome P450 2C9 (P11712 whole entry): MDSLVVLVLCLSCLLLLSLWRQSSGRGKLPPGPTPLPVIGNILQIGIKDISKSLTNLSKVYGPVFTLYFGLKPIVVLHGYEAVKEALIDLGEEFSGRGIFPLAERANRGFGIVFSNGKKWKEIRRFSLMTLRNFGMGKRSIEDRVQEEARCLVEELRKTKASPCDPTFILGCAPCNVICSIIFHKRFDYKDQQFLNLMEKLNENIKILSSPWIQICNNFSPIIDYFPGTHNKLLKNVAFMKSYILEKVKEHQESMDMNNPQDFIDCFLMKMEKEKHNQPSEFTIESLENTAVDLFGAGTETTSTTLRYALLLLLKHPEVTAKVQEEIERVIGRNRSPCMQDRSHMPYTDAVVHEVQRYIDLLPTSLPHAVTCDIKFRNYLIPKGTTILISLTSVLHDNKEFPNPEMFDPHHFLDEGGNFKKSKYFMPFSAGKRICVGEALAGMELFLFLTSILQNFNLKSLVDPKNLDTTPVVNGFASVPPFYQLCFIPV
Sequence of Cytochrome P450 2D6 (P10635 whole entry): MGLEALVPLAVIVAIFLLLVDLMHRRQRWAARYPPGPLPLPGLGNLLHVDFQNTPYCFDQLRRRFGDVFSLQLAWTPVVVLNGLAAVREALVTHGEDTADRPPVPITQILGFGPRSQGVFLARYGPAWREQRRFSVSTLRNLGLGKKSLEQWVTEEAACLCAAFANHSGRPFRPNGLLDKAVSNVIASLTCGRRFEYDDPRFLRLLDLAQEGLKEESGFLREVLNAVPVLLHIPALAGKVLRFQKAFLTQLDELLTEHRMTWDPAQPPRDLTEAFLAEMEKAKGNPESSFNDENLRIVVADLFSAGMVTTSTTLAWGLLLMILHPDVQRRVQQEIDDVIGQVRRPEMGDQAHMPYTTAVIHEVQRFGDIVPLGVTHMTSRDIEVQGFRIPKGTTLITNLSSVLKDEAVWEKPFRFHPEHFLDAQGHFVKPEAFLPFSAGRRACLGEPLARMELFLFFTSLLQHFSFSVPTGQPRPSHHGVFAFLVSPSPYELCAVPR
Sequence of Cytochrome P450 3A4 (P08684 whole entry): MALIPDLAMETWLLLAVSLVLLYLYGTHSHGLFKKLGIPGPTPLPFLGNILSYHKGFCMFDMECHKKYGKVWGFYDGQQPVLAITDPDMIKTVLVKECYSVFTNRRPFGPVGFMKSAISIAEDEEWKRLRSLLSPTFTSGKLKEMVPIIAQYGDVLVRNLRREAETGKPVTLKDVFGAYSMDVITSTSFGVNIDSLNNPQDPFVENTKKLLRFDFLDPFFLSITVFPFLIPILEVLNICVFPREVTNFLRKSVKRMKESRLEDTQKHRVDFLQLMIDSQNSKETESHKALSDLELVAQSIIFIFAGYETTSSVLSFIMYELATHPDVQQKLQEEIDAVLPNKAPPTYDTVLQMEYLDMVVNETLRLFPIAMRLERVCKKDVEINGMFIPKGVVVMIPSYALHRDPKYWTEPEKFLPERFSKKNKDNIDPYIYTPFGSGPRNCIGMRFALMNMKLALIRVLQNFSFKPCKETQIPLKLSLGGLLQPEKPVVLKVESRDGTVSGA
Sequence of Cytochrome P450 2C19 (P33261 whole entry): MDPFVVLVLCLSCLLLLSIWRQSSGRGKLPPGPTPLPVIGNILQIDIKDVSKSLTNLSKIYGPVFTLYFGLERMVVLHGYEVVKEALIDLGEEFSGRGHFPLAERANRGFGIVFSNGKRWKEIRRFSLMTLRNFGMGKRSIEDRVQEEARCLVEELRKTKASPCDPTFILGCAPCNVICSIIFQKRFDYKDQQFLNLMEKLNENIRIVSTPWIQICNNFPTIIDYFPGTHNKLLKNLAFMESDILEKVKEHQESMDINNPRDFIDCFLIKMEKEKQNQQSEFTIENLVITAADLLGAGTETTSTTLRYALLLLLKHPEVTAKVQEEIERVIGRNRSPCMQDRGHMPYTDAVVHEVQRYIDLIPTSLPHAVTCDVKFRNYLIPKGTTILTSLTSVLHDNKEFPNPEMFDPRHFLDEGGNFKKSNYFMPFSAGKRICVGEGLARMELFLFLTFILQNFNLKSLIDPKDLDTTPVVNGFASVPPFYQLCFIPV
Sequence of Receptor tyrosine-protein kinase erbB-2 (P04626 whole entry): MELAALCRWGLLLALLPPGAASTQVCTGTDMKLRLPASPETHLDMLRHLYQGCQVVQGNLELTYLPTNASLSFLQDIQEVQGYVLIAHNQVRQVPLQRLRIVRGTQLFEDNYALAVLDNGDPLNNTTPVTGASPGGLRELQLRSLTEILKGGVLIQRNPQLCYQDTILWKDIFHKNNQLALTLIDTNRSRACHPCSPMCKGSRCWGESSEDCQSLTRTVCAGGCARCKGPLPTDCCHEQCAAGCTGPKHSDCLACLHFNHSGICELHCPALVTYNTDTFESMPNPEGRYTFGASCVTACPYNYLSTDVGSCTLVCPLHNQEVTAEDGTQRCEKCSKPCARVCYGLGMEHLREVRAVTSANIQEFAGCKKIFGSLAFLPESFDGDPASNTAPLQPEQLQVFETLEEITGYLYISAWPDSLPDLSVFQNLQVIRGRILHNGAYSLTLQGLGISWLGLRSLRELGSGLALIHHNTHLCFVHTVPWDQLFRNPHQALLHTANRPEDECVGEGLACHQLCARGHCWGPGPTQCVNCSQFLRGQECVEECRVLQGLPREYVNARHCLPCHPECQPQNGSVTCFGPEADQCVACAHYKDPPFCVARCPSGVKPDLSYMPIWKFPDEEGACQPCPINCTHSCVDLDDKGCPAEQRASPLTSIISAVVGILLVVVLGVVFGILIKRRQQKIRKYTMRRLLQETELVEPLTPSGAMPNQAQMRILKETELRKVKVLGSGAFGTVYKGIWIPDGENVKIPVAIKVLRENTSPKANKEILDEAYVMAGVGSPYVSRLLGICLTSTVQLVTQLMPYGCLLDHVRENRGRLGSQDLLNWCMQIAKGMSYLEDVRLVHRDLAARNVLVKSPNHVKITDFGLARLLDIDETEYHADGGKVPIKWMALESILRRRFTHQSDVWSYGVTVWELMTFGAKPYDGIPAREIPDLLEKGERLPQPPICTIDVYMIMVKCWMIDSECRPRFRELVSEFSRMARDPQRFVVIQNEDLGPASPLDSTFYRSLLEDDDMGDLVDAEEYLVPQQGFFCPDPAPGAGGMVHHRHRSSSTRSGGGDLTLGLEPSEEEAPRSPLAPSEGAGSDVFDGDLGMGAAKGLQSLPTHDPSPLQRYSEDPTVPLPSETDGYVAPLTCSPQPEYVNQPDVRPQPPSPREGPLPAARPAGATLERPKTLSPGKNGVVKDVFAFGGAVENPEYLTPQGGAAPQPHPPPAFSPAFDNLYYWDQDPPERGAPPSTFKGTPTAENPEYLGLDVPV

Compound	Cmax [1] [nM]	bioavailability [5] [%]	Vz (Mus musculus [6]) [L/kg]	microsomal CLint at 1 µM [10] [µL/min/mg]	microsomal CLint at 1 µM [11] [µL/min/mg]	microsomal CLint at 1 µM [13] [µL/min/mg]	microsomal CLint at 1 µM [16] [µL/min/mg]	microsomal CLint at 1 µM [17] [µL/min/mg]	IC50 (NCI-H1975 [2]) [nM]	Vz (Mus musculus [7]) [L/kg]	Cmax [8] [nM]	inhibition of growth at 5 µM (SW-620) [%]	T/C (NCI-H1975 [9]) [%]	bioavailability [14] [%]	IC50 (Cytochrome P450 2D6) [nM]	IC50 (A-431) [nM]	inhibition at 1 µM (hERG (KCNH2) [19]) [%]	Kp at 6 h [21]	IC50 (Cytochrome P450 1A2) [nM]	IC50 (Cytochrome P450 2C9) [nM]	other results
CN(C)C/C=C(\F)C(=O)Nc1cc2c(Nc3ccc(F)c(Cl)c3)ncnc2cc1O[C@H]1CCOC1	–	–	–	39	31	12	14	2	1240	9.69	940	11.5	19.5	84.7	> 10000	130	0	0.79	> 10000	> 10000	IC50 [18]: 5.52 nM; T/C (NCI-H1975 [20]): 42.5%; IC50 (Cytochrome P450 3A4): > 10000 nM; AUC(0-inf) [22]: 10.4 µM·h; Kp at 6 h [23]: 25; inhibition at 10 µM (hERG (KCNH2) [24]): 14.8%; CL/F [25]: 30 mL/min/kg; IC50 (Cytochrome P450 2C19): > 10000 nM; T/C (NCI-H1975 [26]): 9.4%; IC50 [27]: 149 nM; Activity (NCI-H1975 [28]): Non-toxic; inhibition (NCI-H1975 [29]): Dose-dependent effect
COc1cc(N)c(Cl)cc1C(=O)NC1CCN(CCCOc2ccc(F)cc2)CC1OC (stereo not given) [CISAPRIDE]	–	–	–	–	–	–	–	–	–	–	–	–	–	–	–	–	92.4	–	–	–	inhibition at 0.1 µM (hERG (KCNH2) [30]): 65.5%

Now from value to compound, other results behind:

Cmax [1] [nM]	bioavailability [5] [%]	Vz (Mus musculus [6]) [L/kg]	microsomal CLint at 1 µM [10] [µL/min/mg]	microsomal CLint at 1 µM [11] [µL/min/mg]	microsomal CLint at 1 µM [13] [µL/min/mg]	microsomal CLint at 1 µM [16] [µL/min/mg]	microsomal CLint at 1 µM [17] [µL/min/mg]	Compound	IC50 (NCI-H1975 [2]) [nM]	Vz (Mus musculus [7]) [L/kg]	Cmax [8] [nM]	inhibition of growth at 5 µM (SW-620) [%]	T/C (NCI-H1975 [9]) [%]	bioavailability [14] [%]	IC50 (Cytochrome P450 2D6) [nM]	IC50 (A-431) [nM]	inhibition at 1 µM (hERG (KCNH2) [19]) [%]	Kp at 6 h [21]	IC50 (Cytochrome P450 1A2) [nM]	IC50 (Cytochrome P450 2C9) [nM]	other results
90	16.5	12.2	–	–	–	–	–	COc1cc2ncnc(Nc3ccc(F)c(Cl)c3)c2cc1NC(=O)/C(F)=C\CN1CCCCC1	1010	–	–	–	–	–	–	–	–	–	–	–	AUC (Mus musculus [3]): 14.7 µM·min; CL(app) (Mus musculus [4]): 120 mL/min/kg
–	–	–	9	24	6	12	8	CN(C)C/C=C/C(=O)Nc1cc2c(Nc3ccc(F)c(Cl)c3)ncnc2cc1O[C@H]1CCOC1 [AFATINIB]	–	36.2	130	78	30.3	37.4	–	–	–	–	–	–	AUC (Mus musculus [12]): 29.4 µM·min; CL(app) (Mus musculus [15]): 270 mL/min/kg
830	105	7.14	34	102	31	11	37	COc1cc2ncnc(Nc3ccc(F)c(Cl)c3)c2cc1NC(=O)/C(F)=C/CN1CCCCC1	–	–	–	–	67.4	–	> 10000	460	0.71	2.31	> 10000	> 10000	IC50 (Cytochrome P450 3A4): > 10000 nM; AUC(0-inf) [31]: 5.1 µM·h; CL/F [32]: 40 mL/min/kg; Kp at 6 h [23]: 20; inhibition at 10 µM (hERG (KCNH2) [24]): 11.8%; IC50 (Cytochrome P450 2C19): > 10000 nM

Reference: ChEMBL document CHEMBL3351667, “A chemical tuned strategy to develop novel irreversible EGFR-TK inhibitors with improved safety and pharmacokinetic profiles” (J Med Chem, 2014)
